# Measurements reported in ChEMBL document CHEMBL4038284, “Synthesis of novel quinoline-based 4,5-dihydro-1H-pyrazoles as potential anticancer, antifungal, antibacterial and antiprotozoal agents” (Eur J Med Chem, 2017).
# Active and inactive are the calls of the source. No cut-off for these calls is given here.
# Legend:
# [1] = test system: Hs-578T; assay: Growth inhibition of human Hs578T cells incubated for 48 hrs by sulforhodamine B assay; format: functional
# Outline: (§1)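 Five-dose NCI SRB assay at 100, 10, 1.0, 0.1 and 0.01 μM for 48 h at 37 °C, 5% CO2. Medium was RPMI-1640 with 5% FBS and 2 mM glutamine. Time-zero plates were TCA-fixed at compound addition, A515 read after SRB staining. GI50 was solved from [(Ti−Tz)/(C−Tz)]×100 = 50. Values beyond the tested range are given as > or <.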
# [2] = test system: BT-549; assay: Growth inhibition of human BT549 cells incubated for 48 hrs by sulforhodamine B assay; format: functional; settings: BT-549, 48 h
# Outline: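 NCI five-dose SRB assay (100, 10, 1.0, 0.1, 0.01 µM) with 48 h exposure in RPMI-1640 with 5% FBS and 2 mM L-glutamine. Cells fixed with TCA and stained with SRB, read at 515 nm. GI50 is the concentration where [(Ti−Tz)/(C−Tz)]×100 = 50.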
# [3] = test system: HT-29; assay: Growth inhibition of human HT-29 cells incubated for 48 hrs by sulforhodamine B assay; format: functional; settings: HT-29, 48 h; outline: as §1
# [4] = test system: IGROV-1; assay: Growth inhibition of human IGROV1 cells incubated for 48 hrs by sulforhodamine B assay; format: functional; settings: IGROV-1, 48 h; for CC50: read-out: LC50 (the source's name)
# Outline: (§2)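 NCI 60-line screen. Cells in RPMI-1640 with 5% FBS and 2 mM L-glutamine, preincubated 24 h, then time-zero plates TCA-fixed. Compounds from DMSO stocks given at five final concentrations (100, 10, 1.0, 0.1, 0.01 µM) for 48 h at 37 °C, 5% CO2. Cells fixed with 10% TCA, SRB-stained, read at 515 nm. GI50 is the concentration giving 50% lower net protein increase versus control.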
# [5] = test system: NCI-H23; assay: Growth inhibition of human NCI-H23 cells incubated for 48 hrs by sulforhodamine B assay; format: functional; settings: NCI-H23, 48 h; outline: as §1
# [6] = test system: HL-60(TB); assay: Growth inhibition of human HL-60(TB) cells incubated for 48 hrs by sulforhodamine B assay; format: functional; settings: HL-60, 48 h; outline: as §2
# [7] = test system: MDA-MB-231; assay: Growth inhibition of human MDA-MB-231 cells incubated for 48 hrs by sulforhodamine B assay; format: functional; settings: MDA-MB-231, 48 h; outline: as §1
# [8] = test system: NCI/ADR-RES; assay: Growth inhibition of human NCI/ADR-RES cells incubated for 48 hrs by sulforhodamine B assay; format: functional; settings: for CC50: read-out: LC50 (the source's name); outline: as §2
# [9] = test system: OVCAR-3; assay: Growth inhibition of human OVCAR3 cells incubated for 48 hrs by sulforhodamine B assay; format: functional; settings: OVCAR-3, 48 h; outline: as §1
# [10] = test system: SNB-19; assay: Growth inhibition of human SNB19 cells incubated for 48 hrs by sulforhodamine B assay; format: functional; settings: SNB-19, 48 h
# Outline: (§3)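 NCI-60 panel cells grown in RPMI-1640 with 5% FBS and 2 mM L-glutamine, preincubated 24 h at 37 °C/5% CO2. Time-zero plates were TCA-fixed at compound addition. DMSO stocks were diluted in medium and tested at five final concentrations (100, 10, 1.0, 0.1, 0.01 µM) for 48 h. Cells were TCA-fixed, stained with SRB and read at 515 nm. GI50 = 50% lower net protein increase versus control.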
# [11] = test system: SNB-75; assay: Growth inhibition of human SNB75 cells incubated for 48 hrs by sulforhodamine B assay; format: functional; settings: SNB-75, 48 h; for CC50: read-out: LC50 (the source's name); outline: as §2
# [12] = test system: ACHN; assay: Growth inhibition of human ACHN cells incubated for 48 hrs by sulforhodamine B assay; format: functional; settings: for CC50: read-out: LC50 (the source's name); outline: as §2
# [13] = test system: MDA-MB-435; assay: Growth inhibition of human MDA-MB-435 cells incubated for 48 hrs by sulforhodamine B assay; format: functional; settings: MDA-MB-435, 48 h; outline: as §1
# [14] = test system: MDA-MB-468; assay: Growth inhibition of human MDA-MB-468 cells incubated for 48 hrs by sulforhodamine B assay; format: functional; settings: MDA-MB-468, 48 h; outline: as §1
# [15] = test system: OVCAR-4; assay: Growth inhibition of human OVCAR4 cells incubated for 48 hrs by sulforhodamine B assay; format: functional; settings: OVCAR-4, 48 h; outline: as §1
# [16] = test system: HOP-92; assay: Growth inhibition of human HOP92 cells incubated for 48 hrs by sulforhodamine B assay; format: functional; settings: HOP-92, 48 h; outline: as §1
# [17] = test system: HCC 2998; assay: Growth inhibition of human HCC2998 cells incubated for 48 hrs by sulforhodamine B assay; format: functional; settings: HCC 2998, 48 h; outline: as §2
# [18] = test system: A498; assay: Growth inhibition of human A498 cells incubated for 48 hrs by sulforhodamine B assay; format: functional; settings: A498, 48 h; for CC50: read-out: LC50 (the source's name); outline: as §2
# [19] = test system: RPMI-8226; assay: Growth inhibition of human RPMI8226 cells incubated for 48 hrs by sulforhodamine B assay; format: functional; settings: RPMI-8226, 48 h; for CC50: read-out: LC50 (the source's name); outline: as §2
# [20] = test system: NCI-H322M; assay: Growth inhibition of human NCI-H322M cells incubated for 48 hrs by sulforhodamine B assay; format: functional; outline: as §1
# [21] = test system: OVCAR-8; assay: Growth inhibition of human OVCAR8 cells incubated for 48 hrs by sulforhodamine B assay; format: functional; settings: OVCAR-8, 48 h; outline: as §1
# [22] = test system: SF-295; assay: Growth inhibition of human SF295 cells incubated for 48 hrs by sulforhodamine B assay; format: functional; settings: SF-295, 48 h; outline: as §1
# [23] = test system: SK-MEL-28; assay: Growth inhibition of human SK-MEL-28 cells incubated for 48 hrs by sulforhodamine B assay; format: functional; settings: SK-MEL-28, 48 h; outline: as §3
# [24] = test system: UACC-257; assay: Growth inhibition of human UACC257 cells incubated for 48 hrs by sulforhodamine B assay; format: functional; settings: UACC-257, 48 h; outline: as §3
# [25] = test system: NCI-H322M; assay: Growth inhibition of human NCI-H322M cells at 10 uM incubated for 48 hrs by sulforhodamine B assay; format: functional, cell-based
# Outline: (§4)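 NCI 60-line panel, single 10 μM dose. Cells were grown in RPMI-1640 with 5% FBS and 2 mM L-glutamine and pre-incubated 24 h before compound addition (DMSO stock). Exposure was 48 h at 37 °C, 5% CO2. Cells were fixed with cold TCA (10% final), stained with 0.4% SRB, bound dye dissolved in 10 mM Tris base, A515 read. Growth was taken relative to time-zero and untreated control plates.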
# [26] = test system: MDA-MB-231; assay: Growth inhibition of human MDA-MB-231 cells at 10 uM incubated for 48 hrs by sulforhodamine B assay; format: functional, cell-based; outline: as §4
# [27] = test system: A549; assay: Growth inhibition of human A549/ATCC cells at 10 uM incubated for 48 hrs by sulforhodamine B assay; format: functional, cell-based
# Outline: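 NCI 60-cell-line screen at a single 10 µM dose. Cells in RPMI-1640 with 5% FBS and 2 mM L-glutamine, pre-incubated 24 h, then treated for 48 h at 37 °C. TCA fixation, sulforhodamine B staining, absorbance at 515 nm. Percentage growth calculated against time-zero and untreated controls.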
# [28] = read-out: LC50 (the source's name)
structure (smiles),measurement,setting,value
COc1cccc2c1C(=O)c1c(O)c3c(c(O)c1C2=O)C[C@@](O)(C(=O)CO)C[C@@H]3O[C@H]1C[C@H](N)[C@H](O)[C@H](C)O1 [DOXORUBICIN],GI50,[1],330 nM
same,GI50,[2],230 nM
same,GI50,[3],120 nM
same,GI50,[4],170 nM
same,CC50,[4],100000 nM
same,GI50,[5],150 nM
same,GI50,[6],120 nM
same,GI50,[7],510 nM
same,CC50,[8],100000 nM
same,GI50,[9],390 nM
same,GI50,[10],40 nM
same,GI50,[11],70 nM
same,CC50,[11],3300 nM
same,GI50,[12],80 nM
same,CC50,[12],100000 nM
same,GI50,[13],250 nM
same,GI50,[14],50 nM
same,GI50,[15],370 nM
same,GI50,[16],100 nM
same,GI50,[17],260 nM
same,GI50,[18],100 nM
same,CC50,[18],1900 nM
same,GI50,[19],80 nM
same,CC50,[19],100000 nM
same,GI50,[20],540 nM
same,GI50,[21],100 nM
same,GI50,[22],100 nM
same,GI50,[23],210 nM
same,GI50,[24],140 nM
COc1ccc(C2=NN(C=O)C(c3cccc(Nc4ccnc5cc(Cl)ccc45)c3)C2)cc1 (stereo not drawn),GI50,[1],3920 nM
same,CC50,[1]; [28],> 100000 nM
same,GI50,[2],1930 nM
same,CC50,[2]; [28],> 100000 nM
same,GI50,[3],1650 nM
same,LC50,[3],67400 nM
same,GI50,[4],3710 nM
same,CC50,[4],> 100000 nM
same,GI50,[5],1870 nM
same,CC50,[5]; [28],> 100000 nM
same,GI50,[6],2030 nM
same,CC50,[6]; [28],33600 nM
same,GI50,[7],4000 nM
same,CC50,[7]; [28],> 100000 nM
same,GI50,[8],1660 nM
same,CC50,[8],> 100000 nM
same,GI50,[9],1970 nM
same,CC50,[9]; [28],63700 nM
same,GI50,[10],5110 nM
same,CC50,[10]; [28],> 100000 nM
same,GI50,[11],2560 nM
same,CC50,[11],> 100000 nM
same,GI50,[12],4590 nM
same,CC50,[12],> 100000 nM
same,GI50,[13],370 nM
same,CC50,[13]; [28],> 100000 nM
same,growth inhibition (GI),[25],Active
same,GI50,[14],420 nM
same,CC50,[14]; [28],63800 nM
same,GI50,[15],1540 nM
same,CC50,[15]; [28],> 100000 nM
same,growth inhibition (GI),[26],Active
same,GI50,[16],3410 nM
same,LC50 (concentration giving 50% net cell kill),[16],> 100000 nM
same,GI50,[17],11700 nM
same,CC50,[17]; [28],> 100000 nM
same,GI50,[18],1350 nM
same,CC50,[18],> 100000 nM
same,GI50,[19],1360 nM
same,CC50,[19],> 100000 nM
same,growth inhibition (GI),[27],Active
same,GI50,[20],6510 nM
same,CC50,[20]; [28],> 100000 nM
same,GI50,[21],3290 nM
same,LC50 (concentration causing 50% net cell kill),[21],> 100000 nM
same,GI50,[22],1240 nM
same,CC50,[22]; [28],> 100000 nM
same,GI50,[23],8120 nM
same,CC50,[23]; [28],67100 nM
same,GI50,[24],3060 nM
same,CC50,[24]; [28],> 100000 nM
Clc1ccc(C2=NN(c3cc(Cl)cc(Cl)c3)C(c3cccc(Nc4ccnc5cc(Cl)ccc45)c3)C2)cc1 (stereo not drawn),growth inhibition (GI),[25],inactive
same,growth inhibition (GI),[26],inactive
same,growth inhibition (GI),[27],inactive
COc1ccc(C2=NN(c3ccccc3)C(c3cccc(Nc4ccnc5cc(Cl)ccc45)c3)C2)cc1 (stereo not drawn),growth inhibition (GI),[25],inactive
same,growth inhibition (GI),[26],inactive
same,growth inhibition (GI),[27],inactive
COc1ccc(C2=NN(c3ccc(Cl)cc3)C(c3cccc(Nc4ccnc5cc(Cl)ccc45)c3)C2)cc1 (stereo not drawn),growth inhibition (GI),[25],inactive
same,growth inhibition (GI),[26],inactive
same,growth inhibition (GI),[27],inactive
Clc1ccc(C2=NN(c3ccc(Cl)cc3)C(c3cccc(Nc4ccnc5cc(Cl)ccc45)c3)C2)cc1 (stereo not drawn),growth inhibition (GI),[25],inactive
same,growth inhibition (GI),[26],inactive
same,growth inhibition (GI),[27],inactive
Clc1ccc(C2=NN(c3ccccc3)C(c3cccc(Nc4ccnc5cc(Cl)ccc45)c3)C2)cc1 (stereo not drawn),growth inhibition (GI),[25],inactive
same,growth inhibition (GI),[26],inactive
same,growth inhibition (GI),[27],inactive
COc1cc(C2=NN(c3ccc(Cl)cc3)C(c3cccc(Nc4ccnc5cc(Cl)ccc45)c3)C2)cc(OC)c1OC (stereo not drawn),growth inhibition (GI),[25],inactive
same,growth inhibition (GI),[26],inactive
same,growth inhibition (GI),[27],inactive
